ChEMBL document CHEMBL1667724, “Landomycins P-W, cytotoxic angucyclines from Streptomyces cyanogenus S-136” (J Nat Prod, 2011)
pIC50: −log10 of the molar value.

Legend:
MCF7 = assay: Cytotoxicity against ER-positive human MCF7 cells after 24 hrs by trypan blue staining; type: functional, cell-based; settings: for pIC50: Homo sapiens, MCF7, 24 h, read-out: IC50; for IC50: mcf7
Method in brief: (§1)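 Cells grown in DMEM; 50 × 10^3 cells per well seeded and left to attach overnight, then medium replaced with fresh medium containing a range of compound concentrations for 24 hours at 37 °C. Adherent plus floating cells pooled, resuspended in PBS, and stained with 0.4% trypan blue for 3 min. Live and dead cells counted on a hemocytometer. IC50 taken from dose-response curves as the mean of three experiments. Ethanol served as positive control and untreated medium as negative control.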

[1] = Cytotoxicity against ER-refractory human MDA231 cells after 24 hrs by trypan blue staining; type: functional, cell-based; settings: MDA-MB-231, 24 h; method in brief: as §1

Compound | pIC50 (MCF7) | pIC50 [1] | IC50 (MCF7)
Cc1cc(O)c2c(c1)C[C@@H](O)C1=C2C(=O)c2c(O)ccc(O)c2C1=O [LANDOMYCINONE] | 5.68 | 5.85 | –
Cc1cc(O)c2c(c1)C[C@@H](O)C1=C2C(=O)c2c(O)ccc(O[C@H]3C[C@@H](O)[C@H](O[C@H]4C[C@@H](O[C@H]5CC[C@H](O[C@H]6C[C@@H](O)[C@H](O[C@H]7C[C@@H](O)[C@H](O)[C@@H](C)O7)[C@@H](C)O6)[C@H](C)O5)[C@H](O)[C@@H](C)O4)[C@@H](C)O3)c2C1=O [LANDOMYCIN B] | 5.37 | 5.74 | –
Cc1cc(O)c2c3c(ccc2c1)C(=O)c1c(O[C@H]2C[C@@H](O)[C@H](O[C@H]4C[C@@H](O[C@H]5CC[C@H](O[C@H]6C[C@@H](O)[C@H](O[C@H]7C[C@@H](O[C@H]8CC[C@H](O)[C@H](C)O8)[C@H](O)[C@@H](C)O7)[C@@H](C)O6)[C@H](C)O5)[C@H](O)[C@@H](C)O4)[C@@H](C)O2)ccc(O)c1C3=O [LANDOMYCIN U] | 5.68 | 5.14 | –
Cc1cc(O)c2c3c(ccc2c1)C(=O)c1c(O[C@H]2C[C@@H](O)[C@H](O[C@H]4C[C@@H](O)[C@H](O)[C@@H](C)O4)[C@@H](C)O2)ccc(O)c1C3=O [LANDOMYCIN R] | – | 5.77 | Not Active
Cc1cc(O)c2c(c1)C[C@@H](O)C1=C2C(=O)c2c(O)ccc(O[C@H]3C[C@@H](O)[C@H](O[C@H]4C[C@@H](O[C@H]5CC[C@H](O[C@H]6C[C@@H](O)[C@H](O[C@H]7C[C@@H](O[C@H]8CC[C@H](O)[C@H](C)O8)[C@H](O)[C@@H](C)O7)[C@@H](C)O6)[C@H](C)O5)[C@H](O)[C@@H](C)O4)[C@@H](C)O3)c2C1=O [LANDOMYCIN A] | 5.60 | 5.85 | –
Cc1cc(O)c2c3c(ccc2c1)C(=O)c1c(O[C@H]2C[C@@H](O)[C@H](O[C@H]4C[C@@H](O)[C@H](O)[C@@H](C)O4)[C@@H](C)O2)cccc1C3=O [LANDOMYCIN O] | – | 5.45 | Not Active
Cc1cc(O)c2c3c(ccc2c1)C(=O)c1c(O[C@H]2C[C@@H](O)[C@H](O[C@H]4C[C@@H](O[C@H]5CC[C@H](O[C@H]6C[C@@H](O)[C@H](O[C@H]7C[C@@H](O)[C@H](O)[C@@H](C)O7)[C@@H](C)O6)[C@H](C)O5)[C@H](O)[C@@H](C)O4)[C@@H](C)O2)ccc(O)c1C3=O [LANDOMYCIN W] | 5.16 | 5.58 | –
Cc1cc(O)c2c(c1)C[C@@H](O)C1=C2C(=O)c2c(O)ccc(O[C@H]3C[C@@H](O)[C@H](O[C@H]4C[C@@H](O)[C@H](O)[C@@H](C)O4)[C@@H](C)O3)c2C1=O [LANDOMYCIN D] | 5.12 | 5.76 | –
Cc1cc(O)c2c3c(ccc2c1)C(=O)c1c(O)ccc(O)c1C3=O [ANHYDROLANDOMYCINONE] | 5.74 | 5.70 | –
Cc1cc(O)c2c(c1)C[C@@H](O)C1=C2C(=O)c2cccc(O[C@H]3C[C@@H](O)[C@H](O[C@H]4C[C@@H](O)[C@H](O)[C@@H](C)O4)[C@@H](C)O3)c2C1=O [LANDOMYCIN F] | – | 5.74 | Not Active
Cc1cc(O)c2c(c1)C[C@@H](O)C1=C2C(=O)c2cccc(O[C@H]3C[C@@H](O)[C@H](O[C@H]4C[C@@H](O[C@H]5CC[C@H](O[C@H]6C[C@@H](O)[C@H](O[C@H]7C[C@@H](O)[C@H](O)[C@@H](C)O7)[C@@H](C)O6)[C@H](C)O5)[C@H](O)[C@@H](C)O4)[C@@H](C)O3)c2C1=O [LANDOMYCIN V] | 5.21 | 5.82 | –
Cc1cc(O)c2c(c1)C[C@@H](O)C1=C2C(=O)c2cccc(O[C@H]3C[C@@H](O)[C@H](O[C@H]4C[C@@H](O[C@H]5CC[C@H](O[C@H]6C[C@@H](O)[C@H](O[C@H]7C[C@@H](O[C@H]8CC[C@H](O)[C@H](C)O8)[C@H](O)[C@@H](C)O7)[C@@H](C)O6)[C@H](C)O5)[C@H](O)[C@@H](C)O4)[C@@H](C)O3)c2C1=O [LANDOMYCIN S] | 5.17 | 5.82 | –
C[C@]1(O)CC(=O)c2c(ccc3c2C(=O)c2cccc(O)c2C3=O)C1 [TETRANGOMYCIN] | – | 5.81 | Not Active
Cc1cc(O)c2c3c(ccc2c1)C(=O)c1c(O[C@H]2C[C@@H](O)[C@H](O[C@H]4C[C@@H](O[C@H]5CC[C@H](O)[C@H](C)O5)[C@H](O)[C@@H](C)O4)[C@@H](C)O2)ccc(O)c1C3=O [LANDOMYCIN Q] | – | 5.41 | Not Active
Cc1cc(O)c2c3c(ccc2c1)C(=O)c1c(O[C@H]2C[C@@H](O)[C@H](O[C@H]4C[C@@H](O[C@H]5CC[C@H](O)[C@H](C)O5)[C@H](O)[C@@H](C)O4)[C@@H](C)O2)cccc1C3=O [LANDOMYCIN P] | – | 5.45 | Not Active
Cc1cc(O)c2c3c(ccc2c1)C(=O)c1c(O[C@H]2C[C@@H](O)[C@H](O[C@H]4C[C@@H](O[C@H]5CC[C@H](O[C@H]6C[C@@H](O)[C@H](O[C@H]7C[C@@H](O[C@H]8CC[C@H](O)[C@H](C)O8)[C@H](O)[C@@H](C)O7)[C@@H](C)O6)[C@H](C)O5)[C@H](O)[C@@H](C)O4)[C@@H](C)O2)cccc1C3=O [LANDOMYCIN T] | – | 5.73 | Not Active
Cc1cc(O)c2c3c(ccc2c1)C(=O)c1c(O)cccc1C3=O [TETRANGULOL] | – | 5.82 | Not Active
Cc1cc(O)c2c3c(ccc2c1)C(=O)c1c(O[C@H]2C[C@@H](O)[C@H](O[C@H]4C[C@@H](O[C@H]5CC[C@H](O[C@H]6C[C@@H](O)[C@H](O[C@H]7C[C@@H](O)[C@H](O)[C@@H](C)O7)[C@@H](C)O6)[C@H](C)O5)[C@H](O)[C@@H](C)O4)[C@@H](C)O2)cccc1C3=O [LANDOMYCIN M] | 5.15 | 5.72 | –
